These results are taken from publication PMC3375358 (Journal of Medicinal Chemistry, 2012).

One assay has as its target KIX-KID interaction (Homo sapiens, UniProt Q92793). Briefly: in vitro renilla luciferase complementation assay for KIX-KID interaction. Type of assay: biochemical. Summed up: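 KIX-KID binding was measured in vitro by renilla luciferase complementation, with test compounds up to 50 μM. IC50 values are given as mean ± SD from at least two independent experiments. The value is listed as >50 if IC50 was not reached at the top concentration.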

Assay [1] concerns CREB-mediated gene transcription. Briefly: CREB reporter assay in HEK 293T cells. Type of assay: cell-based. Put shortly: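 Inhibition of CREB-dependent reporter transcription by test compounds was measured in HEK 293T cells, with a top concentration of 50 μM. IC50 values are given as mean ± SD from at least two independent experiments. Where IC50 was not reached at the highest concentration, the value is recorded as >50.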

Sequence of KIX-KID interaction (Q92793 587-666 limits assumed): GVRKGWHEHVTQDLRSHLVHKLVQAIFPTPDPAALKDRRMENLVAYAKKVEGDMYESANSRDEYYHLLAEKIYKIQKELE

`O=c1oc2cc3ccccc3cc2c(=O)n1-c1ccc(Cl)cc1` [Compound 2, 3-(4-Chlorophenyl)-2H-naphtho[2,3-e][1,3]oxazine-2,4-(3H)-dione]: on KIX-KID interaction, the “activity in inhibiting KIX-KID interaction (in words)” value was “neither of these compounds showed any activity”. The “activity in cell-based CREB reporter assay (in words)” value in assay [1] was “low or no inhibitory activity”.
On the same counts, the results for `O=c1[nH]c2cc3ccccc3cc2c(=O)n1-c1ccc(Cl)cc1` [Compound 3, 3-(4-Chlorophenyl)-benzo[g]quinazoline-2,4-(1H,3H)-dione] are “neither of these compounds showed any activity” and “low or no inhibitory activity”.
Turning to `Clc1ccc(Nc2noc3cc4ccccc4cc23)cc1` [Compound 4, N-(4-Chlorophenyl)-naphtho[2,3-d]isoxazol-3-amine], the “activity in inhibiting KIX-KID interaction (in words)” value on KIX-KID interaction was “inactive”. In addition, in assay [1], the “activity in cell-based CREB reporter assay (in words)” value was “very weak activity”.
For the compound `Cn1nc(Nc2ccc(Cl)cc2)c2cc3ccccc3cc21` [Compound 6, N-(4-Chlorophenyl)-1-methyl-1H-benzo[f]indazol-3-amine], the “activity in cell-based CREB reporter assay (in words)” value in assay [1] was “inactive”.
